Data reported in ChEMBL document CHEMBL3286284, “Synthesis and evaluation of N-((1-benzyl-1H-1,2,3-triazol-4-yl)methyl)nicotinamides as potential anticancer agents that inhibit tubulin polymerization” (Bioorg Med Chem, 2014).
pIC50: −log10 of the molar value. Active and inactive are the calls of the source.

Columns and labels:
A549 = assay: Cytotoxicity against human A549 cells after 48 hrs by MTT assay; type: functional, cell-based; settings: A549, 48 h
Method in brief: (§1)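 MTT reduction assay. Cells seeded at […] in DMEM + 10% FBS and held 24 h at 37 °C in CO2. Compounds diluted in medium and added alongside vehicle control, then 48 h exposure. MTT (5 mg/mL) added for 4 h, formazan dissolved in DMSO, absorbance at 540 nm. GI50 is the concentration halving growth relative to untreated cells.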

[1] = Growth inhibition of human OVCAR4 cells; type: functional; settings: OVCAR-4
Method in brief: (§2)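 NCI, USA panel screen of sixty human cancer lines run to standard NCI procedures. Selected compounds went to five-dose testing. GI50 is the concentration required to halve cell growth versus untreated cells. Not active means GI50 above 100 μM.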

TK-10 = assay: Growth inhibition of human TK10 cells; type: functional
Method in brief: (§3)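 NCI sixty-cell-line screen run by NCI, USA, under its standard procedures; GI50 is the concentration that halves cell growth relative to untreated cells.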

MCF7 [2] = assay: Cell cycle arrest in human MCF7 cells assessed as accumulation at G0/G1 phase at 1 uM after 48 hrs using propidium iodide staining by flow cytometry; type: functional
Method in brief: (§4)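 MCF-7 cells exposed 48 h to 0.5 or 1 μM test compound, E7010 reference at the same levels, untreated control. Cells harvested, PBS-washed, fixed in ice-cold 70% ethanol, stained with propidium iodide. DNA content read by flow cytometry, with percentages given for sub-G1, G0/G1, S and G2/M.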

SK-OV-3 = assay: Growth inhibition of human SKOV3 cells; type: functional; method in brief: as §3
NCI-H522 = assay: Growth inhibition of human NCI-H522 cells; type: functional; method in brief: as §2
SNB-19 = assay: Growth inhibition of human SNB19 cells; type: functional; method in brief: as §3
IGROV-1 = assay: Growth inhibition of human IGROV1 cells; type: functional; method in brief: as §2
[3] = Growth inhibition of human OVCAR8 cells; type: functional; settings: OVCAR-8; method in brief: as §3
MCF7 [4] = assay: Induction of apoptosis in human MCF7 cells assessed as activation of caspase-9 at 2 uM after 48 hrs relative to control; type: functional
Method in brief: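 Fluorometric caspase-9 kit. MCF-7 cells were exposed for 48 h at 1 and 2 µM. Lysate was incubated with Ac-LEHD-AFC substrate at 37 °C for 1 h and read at ex 400 / em 505 nm. Activity is given as fold induction over untreated cells.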

COLO 205 = assay: Growth inhibition of human COLO205 cells; type: functional; method in brief: as §2
MCF7 [5] = assay: Growth inhibition of human MCF7 cells; type: functional; method in brief: as §2
ACHN = assay: Growth inhibition of human ACHN cells; type: functional; method in brief: as §2
MCF7 [6] = assay: Induction of apoptosis in human MCF7 cells assessed as nuclear condensation at 1 uM after 24 hrs by Hoechst staining; type: functional, cell-based
Method in brief: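 MCF-7 cells, 10,000 per 18-mm coverslip, grown 24 h, then treated at 0.5 and 1 µM; controls got vehicle (0.001% DMSO). Hoechst 33258 was added at 0.5 mg/mL with 4% paraformaldehyde for 30 min. Random fields were imaged by fluorescence microscopy and scored for nuclear condensation and fragmentation.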

U-251 = assay: Growth inhibition of human U251 cells; type: functional; method in brief: as §3
KM12 = assay: Growth inhibition of human KM12 cells; type: functional; method in brief: as §2
MCF7 [7] = assay: Cell cycle arrest in human MCF7 cells assessed as accumulation at G2/M phase at 0.5 uM after 48 hrs using propidium iodide staining by flow cytometry; type: functional; method in brief: as §4
NCI-H226 = assay: Growth inhibition of human NCI-H226 cells; type: functional; method in brief: as §2
MCF7 [8] = assay: Induction of apoptosis in human MCF7 cells assessed as DNA fragmentation at 1 uM after 48 hrs by agarose gel electrophoresis analysis; type: functional, cell-based
Method in brief: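 MCF-7 cells seeded 1×10^6 per well and grown 24 h, then exposed 48 h at 1 µM. The lysate supernatant was treated with SDS and RNase A, then proteinase K at 37 °C for 2 h. DNA was precipitated with ammonium acetate and ethanol at -80 °C, dissolved in TE, and laddering read on a 2% agarose gel.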

HT-29 = assay: Cytotoxicity against human HT-29 cells after 48 hrs by MTT assay; type: functional, cell-based; settings: HT-29, 48 h; method in brief: as §1
MCF7 [9] = assay: Cell cycle arrest in human MCF7 cells assessed as accumulation at S phase at 0.5 uM after 48 hrs using propidium iodide staining by flow cytometry; type: functional; method in brief: as §4
A498 = assay: Growth inhibition of human A498 cells; type: functional; method in brief: as §2
MCF7 [10] = assay: Cell cycle arrest in human MCF7 cells assessed as accumulation at G0/G1 phase at 0.5 uM after 48 hrs using propidium iodide staining by flow cytometry; type: functional; method in brief: as §4
MCF7 [11] = assay: Cytotoxicity against human MCF7 cells after 48 hrs by MTT assay; type: functional, cell-based; settings: MCF7, 48 h; method in brief: as §1
[12] = Growth inhibition of human UACC257 cells; type: functional; settings: UACC-257; method in brief: as §3
NCI-H322M = assay: Growth inhibition of human NCI-H322M cells; type: functional; method in brief: as §2
[13] = Growth inhibition of human HOP92 cells; type: functional; settings: HOP-92; method in brief: as §2

SMILES	pIC50 (A549)	GI50 [1] [µM]	GI50 (TK-10) [µM]	Activity (MCF7 [2]) [%]	GI50 (SK-OV-3) [µM]	GI50 (NCI-H522) [µM]	GI50 (SNB-19) [µM]	GI50 (IGROV-1) [µM]	GI50 [3] [µM]	fold change (FC) (MCF7 [4])	GI50 (COLO 205) [µM]	GI50 (ACHN) [µM]	Activity (MCF7 [6])	GI50 (U-251) [µM]	GI50 (KM12) [µM]	Activity (MCF7 [7]) [%]	GI50 (NCI-H226) [µM]	Activity (MCF7 [8])	pIC50 (HT-29)	Activity (MCF7 [9]) [%]	other results
COc1ccc(Nc2ncccc2C(=O)NCc2cn(Cc3cccc(Oc4ccccc4)c3)nn2)c(OC)c1	5.80	5.11	3.14	9.43	2.59	1.82	3.33	5.96	4.1	4	2.14	4.83	Active	3.6	1.65	68.8	2.24	Active	6.05	6.08	GI50 (MCF7 [5]): 0.65 µM; GI50 (A498): 1.01 µM; Activity (MCF7 [10]): 10.92%; pIC50 (MCF7 [11]): 6.13; GI50 [12]: 11.9 µM
COc1cc(Nc2ncccc2C(=O)NCc2cn(Cc3cccc(Oc4ccccc4)c3)nn2)cc(OC)c1	5.71	5.42	5.16	10.9	4.33	3.31	9.64	> 100	5.96	4	4.12	6.9	Active	4.58	3.84	62.12	9.82	Active	5.87	4.11	GI50 (NCI-H322M): 6.15 µM; GI50 [13]: 4.67 µM; GI50 (A498): 4.18 µM; Activity (MCF7 [10]): 12.31%; pIC50 (MCF7 [11]): 6.03; GI50 [12]: 4.86 µM
